Results from ChEMBL document CHEMBL3352210, “Aurones as histone deacetylase inhibitors: identification of key features” (Bioorg Med Chem Lett, 2014).
Calls of active or inactive are those of the source. The calls are words filed in the database; no cut-off is given here.

What was measured:
[1] = biological target: T1, Histone deacetylase (Homo sapiens) (UniProt Q13547+O15379+Q9UBN7+Q92769+Q9UQL6+Q8WUI4+Q9BY41+Q96DB2+P56524+Q9UKV0+Q969S8); assay: Inhibition of HDAC in human HeLa cell extract at 100 uM after 15 mins by fluorescence assay; type: protein assay
Histone deacetylase = assay: Inhibition of HDAC in human HeLa cell extract after 15 mins by fluorescence assay; type: protein assay
[2] = Cytotoxicity against human MCF7 cells assessed as cell viability at 15 uM after 72 hrs by Celltitre-glo assay; type: cell-based; conditions: read-out: Activity
[3] = Cytotoxicity against human HepG2 cells assessed as cell viability at 15 uM after 72 hrs by Celltitre-glo assay; type: cell-based; conditions: read-out: Activity
[4] = biological target: T2, NAD-dependent protein deacetylase sirtuin-2 (Homo sapiens) (UniProt Q8IXJ6); assay: Modulation of sirtuin 2 (unknown origin) by thermal shift assay
T2 sequence (whole entry): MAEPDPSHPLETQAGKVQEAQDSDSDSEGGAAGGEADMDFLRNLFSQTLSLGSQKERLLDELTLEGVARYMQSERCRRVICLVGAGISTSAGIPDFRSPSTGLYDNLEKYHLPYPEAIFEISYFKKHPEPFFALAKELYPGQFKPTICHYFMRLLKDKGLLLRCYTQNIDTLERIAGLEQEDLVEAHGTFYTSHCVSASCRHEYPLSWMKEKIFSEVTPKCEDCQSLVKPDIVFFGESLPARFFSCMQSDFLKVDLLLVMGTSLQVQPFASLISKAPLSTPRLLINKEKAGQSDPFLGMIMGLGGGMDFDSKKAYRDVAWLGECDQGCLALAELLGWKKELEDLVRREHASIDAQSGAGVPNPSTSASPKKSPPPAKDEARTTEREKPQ
Summary of the method: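 Sirtuin 2 modulation tested by thermal shift assay.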

[5] = biological target: T3, Retinoic acid receptor beta (Homo sapiens) (UniProt P10826); assay: Inhibition of RAR-beta (unknown origin) assessed as change in DNA methylation
T3 sequence (whole entry): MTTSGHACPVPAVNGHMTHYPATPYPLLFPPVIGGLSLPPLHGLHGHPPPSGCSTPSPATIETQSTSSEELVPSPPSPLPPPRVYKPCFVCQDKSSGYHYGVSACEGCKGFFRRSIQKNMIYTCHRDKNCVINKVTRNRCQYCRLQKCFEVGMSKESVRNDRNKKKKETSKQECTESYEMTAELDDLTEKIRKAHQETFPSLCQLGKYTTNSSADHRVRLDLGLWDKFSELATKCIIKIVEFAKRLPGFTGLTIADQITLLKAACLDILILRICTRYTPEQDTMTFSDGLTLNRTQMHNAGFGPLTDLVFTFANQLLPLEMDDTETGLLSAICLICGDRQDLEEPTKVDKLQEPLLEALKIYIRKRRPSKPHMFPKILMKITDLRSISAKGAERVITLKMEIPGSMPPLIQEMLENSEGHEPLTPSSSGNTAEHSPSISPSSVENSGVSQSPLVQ
Summary of the method: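 DNA methylation changes assessed by specific PCR for RARb.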

Histone deacetylase 1 = Histone deacetylase 1 (Homo sapiens, UniProt Q13547); assay: Inhibition of HDAC1 (unknown origin) after 15 mins by fluorescence assay
Chain of Histone deacetylase 1 (Q13547 whole entry): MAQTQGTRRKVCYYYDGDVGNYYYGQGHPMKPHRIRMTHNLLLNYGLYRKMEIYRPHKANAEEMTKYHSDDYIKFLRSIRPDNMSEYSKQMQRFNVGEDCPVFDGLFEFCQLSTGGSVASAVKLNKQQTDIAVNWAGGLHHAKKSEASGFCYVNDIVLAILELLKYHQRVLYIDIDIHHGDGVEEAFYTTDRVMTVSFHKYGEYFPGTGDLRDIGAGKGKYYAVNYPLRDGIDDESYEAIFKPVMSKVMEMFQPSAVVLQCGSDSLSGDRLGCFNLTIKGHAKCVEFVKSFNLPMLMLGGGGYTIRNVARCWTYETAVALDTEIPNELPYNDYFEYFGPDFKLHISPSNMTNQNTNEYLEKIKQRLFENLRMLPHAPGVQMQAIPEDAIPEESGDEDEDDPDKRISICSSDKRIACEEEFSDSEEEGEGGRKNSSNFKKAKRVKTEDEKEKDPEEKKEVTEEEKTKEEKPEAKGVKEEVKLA

Histone deacetylase 2 = Histone deacetylase 2 (Homo sapiens, UniProt Q92769); assay: Inhibition of HDAC2 (unknown origin) after 15 mins by fluorescence assay
Chain of Histone deacetylase 2 (Q92769 whole entry): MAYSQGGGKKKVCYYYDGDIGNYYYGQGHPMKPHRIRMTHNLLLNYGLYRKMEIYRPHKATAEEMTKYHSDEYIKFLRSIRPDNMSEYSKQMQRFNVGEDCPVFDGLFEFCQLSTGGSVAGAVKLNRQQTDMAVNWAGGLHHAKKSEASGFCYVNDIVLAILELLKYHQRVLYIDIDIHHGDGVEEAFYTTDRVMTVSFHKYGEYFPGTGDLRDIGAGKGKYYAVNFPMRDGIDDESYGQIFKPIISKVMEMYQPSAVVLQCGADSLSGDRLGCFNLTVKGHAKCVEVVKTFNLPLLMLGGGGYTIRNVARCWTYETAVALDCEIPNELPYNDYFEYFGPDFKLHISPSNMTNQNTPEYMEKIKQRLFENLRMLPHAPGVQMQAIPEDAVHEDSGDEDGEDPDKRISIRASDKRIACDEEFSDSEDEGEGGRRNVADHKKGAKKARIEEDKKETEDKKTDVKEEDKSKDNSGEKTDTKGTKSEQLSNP

[6] = biological target: T4, Protein deacetylase HDAC6 (Homo sapiens, UniProt Q9UBN7); assay: Inhibition of HDAC6 (unknown origin) after 15 mins by fluorescence assay
T4 sequence (Q9UBN7 whole entry): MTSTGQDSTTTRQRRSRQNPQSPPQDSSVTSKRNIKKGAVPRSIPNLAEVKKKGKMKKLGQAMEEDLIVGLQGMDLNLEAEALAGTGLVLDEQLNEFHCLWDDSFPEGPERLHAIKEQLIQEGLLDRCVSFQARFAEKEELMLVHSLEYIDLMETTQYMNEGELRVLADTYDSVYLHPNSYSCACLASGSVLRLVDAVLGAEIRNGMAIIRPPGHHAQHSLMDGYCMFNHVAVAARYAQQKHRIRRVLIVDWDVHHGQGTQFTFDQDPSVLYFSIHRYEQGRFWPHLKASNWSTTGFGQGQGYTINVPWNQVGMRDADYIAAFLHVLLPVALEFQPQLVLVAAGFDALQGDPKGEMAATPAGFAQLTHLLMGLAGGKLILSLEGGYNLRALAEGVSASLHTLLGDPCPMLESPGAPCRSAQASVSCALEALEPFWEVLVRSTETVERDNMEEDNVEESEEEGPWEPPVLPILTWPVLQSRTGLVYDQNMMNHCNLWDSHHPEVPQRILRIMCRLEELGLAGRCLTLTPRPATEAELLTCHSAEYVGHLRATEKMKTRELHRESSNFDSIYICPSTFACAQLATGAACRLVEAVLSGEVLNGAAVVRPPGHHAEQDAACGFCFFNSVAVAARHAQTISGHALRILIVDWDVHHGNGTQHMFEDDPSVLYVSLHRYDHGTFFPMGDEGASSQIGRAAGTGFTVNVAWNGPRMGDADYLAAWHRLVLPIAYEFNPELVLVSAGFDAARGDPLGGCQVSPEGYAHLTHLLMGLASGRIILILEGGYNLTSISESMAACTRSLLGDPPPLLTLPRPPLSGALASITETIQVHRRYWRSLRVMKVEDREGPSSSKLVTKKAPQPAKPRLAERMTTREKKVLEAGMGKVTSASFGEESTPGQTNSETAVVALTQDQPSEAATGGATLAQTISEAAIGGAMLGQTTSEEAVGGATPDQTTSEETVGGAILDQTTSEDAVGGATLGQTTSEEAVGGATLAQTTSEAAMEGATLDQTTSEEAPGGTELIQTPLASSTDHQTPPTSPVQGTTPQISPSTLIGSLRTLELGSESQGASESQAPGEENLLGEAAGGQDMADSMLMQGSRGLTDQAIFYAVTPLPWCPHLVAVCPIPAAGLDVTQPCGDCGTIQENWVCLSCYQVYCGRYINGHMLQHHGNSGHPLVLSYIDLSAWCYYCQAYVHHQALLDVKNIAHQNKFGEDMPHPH

[7] = biological target: T1, Histone deacetylase (Homo sapiens); assay: Inhibition of HDAC in human MeT-5A cells assessed as hisone H3 acetylation after 16 hrs by BRET assay; type: cell-based
Summary of the method: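 MeT-5A cells transfected with phRluc-C1-BrD and pEYFP-C1 histone H3, then exposed 16 h to increasing doses; BRET signal read as measure of histone H3 acetylation (rise in signal = more acetylation). SAHA used as positive control. Means ± SEM of three independent experiments.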

[8] = Cytotoxicity against human MeT-5A cells after 16 hrs by luciferase reporter gene assay; type: cell-based

Compound	inhibition [1]	IC50 (Histone deacetylase)	inhibition [4]	inhibition [5]	IC50 (Histone deacetylase 1)	IC50 (Histone deacetylase 2)	IC50 [6]	inhibition [7]	viability at 72 h, 15 µM [2]	viability at 72 h, 15 µM [3]	Activity [8]
COCOc1cc(OCOC)c2c(c1)O/C(=C\c1ccc(OCOC)c(OCOC)c1)C2=O	75%	40 µM	inactive	inactive					21%	7%	
O=C(/C=C/c1ccc(Cl)cc1)c1ccccc1O	0%		inactive	inactive					90%	62%	
O=C1/C(=C/c2ccc(O)c(O)c2)Oc2cc(O)cc(O)c21 [AUREUSIDIN]	100%	18.5 µM	inactive	inactive	38 µM	38.9 µM	48.5 µM	Dose-dependent effect	102%	116%	Dose-dependent effect
O=C1/C(=C/c2ccc(O)c(O)c2)Oc2ccccc21	100%	8.2 µM	inactive	inactive	11.4 µM	5.1 µM	26.9 µM	Dose-dependent effect	95%	114%	Dose-dependent effect
Cc1ccc(/C=C2\Oc3ccccc3C2=O)cc1	5%		inactive	inactive					86%	35%	
COc1cc(OC)c2c(c1)O/C(=C\c1ccccc1OC)C2=O	7%		inactive	inactive					89%	104%	
COc1cc(OC)c2c(c1)O/C(=C\c1ccccc1Cl)C2=O	46%		inactive	inactive					72%	80%	
O=C1/C(=C/c2ccc(O)cc2)Oc2ccccc21	100%	12.6 µM	inactive	inactive	129 µM	100 µM	136 µM	Dose-dependent effect	79%	100%	Dose-dependent effect
COc1ccc(/C=C2\Oc3ccccc3C2=O)cc1 [4'-METHOXY-AURONE]	23%		inactive	inactive					88%	65%	
O=C(O)c1ccc(/C=C2\Oc3ccccc3C2=O)cc1	28%		inactive	inactive					105%	73%	
Cc1ccc(/C=C/C(=O)c2ccccc2O)cc1	0%		inactive	inactive					96%	120%	
O=C1/C(=C/c2cccc(O)c2O)Oc2ccccc21	98%	18.6 µM	inactive	inactive	21 µM	16.4 µM	26.9 µM	Dose-dependent effect	109%	113%	Dose-dependent effect
COc1cc(OC)c2c(c1)O/C(=C\c1ccccc1)C2=O	27%		inactive	inactive					73%	9%	

Continued, in another order:

inhibition [1]	IC50 (Histone deacetylase)	inhibition [4]	inhibition [5]	IC50 (Histone deacetylase 1)	IC50 (Histone deacetylase 2)	IC50 [6]	inhibition [7]	Compound	viability at 72 h, 15 µM [2]	viability at 72 h, 15 µM [3]	Activity [8]
14%		inactive	inactive				Dose-dependent effect	COc1ccc(/C=C2\Oc3ccc(Br)cc3C2=O)cc1OC	108%	93%	Dose-dependent effect
30%		inactive	inactive					O=C(O)c1ccc(/C=C2\Oc3ccc(Cl)cc3C2=O)cc1	109%	86%	
6%		inactive	inactive					COc1cccc(/C=C2\Oc3ccc(Cl)cc3C2=O)c1OC	115%	99%	
20%		inactive	inactive					COc1ccc(/C=C2\Oc3cc(OC)cc(OC)c3C2=O)cc1 [4,4',6-TRIMETHOXY-AURONE]	10%	119%	
51%	71 µM	inactive	inactive				Dose-dependent effect	COc1ccc(/C=C2\Oc3ccccc3C2=O)cc1OC [3',4'-DIMETHOXY-AURONE]	91%	114%	Dose-dependent effect
12%		inactive	inactive					COc1cccc(/C=C2\Oc3ccccc3C2=O)c1OC	94%	104%	
1%		inactive	inactive					COc1cccc(/C=C2\Oc3ccccc3C2=O)c1 [3'-METHOXY-AURONE]	89%	101%	
13%		inactive	inactive					O=C1/C(=C/c2ccc(Cl)cc2)Oc2ccccc21	85%	110%	
7%		inactive	inactive					COc1ccccc1/C=C1\Oc2ccccc2C1=O [(Z)-2'-METHOXYAURONE]	88%	103%	
